In PMC11617404 (iScience, 2024):

What was measured:
[1] = molecular target: T1, HYlight (Bacillus subtilis, UniProt O32253); test: Titration of purified HYlight with oligomycin or 2-DG; format: binding; conditions: increasing concentrations, Figure S1E
[2] = system: HepG2 cells; test: ECAR and OCR during glycolytic stress test; format: cell-based, human; conditions: 1 h glucose starvation, 10 mM glucose, 10 μM oligomycin, 100 mM 2-DG
How it was run: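 HepG2 cells in Seahorse plates were transfected the next day with the sensor or its null variant. At 24 h they were glucose-starved for 1 h in XF DMEM (pH 7.4, 2 mM glutamine, no glucose, no phenol red) in a CO2-depleted incubator, and the medium was renewed. Additions: 10 mM glucose, 10 μM oligomycin, then 100 mM 2-DG in two 50 mM steps. OCR (pmol O2/min) was normalized to cell number by BCA protein assay; n = 3.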

[3] = system: primary mouse hepatocytes; test: Hypoxia induction assay; format: cell-based; conditions: 1 mM overnight, 1 h starvation
How it was run: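 Transfected primary mouse hepatocytes received 1 mM DMOG 24 h before and during the assay, with DMSO as blank. After 1 h glucose starvation they were given 20 mM glucose (35 min), a further 20 mM glucose (10 min), then 100 mM 2-DG (10 min), with the 488/405 nm ratio recorded.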

[4] = system: HepG2 cells; test: Hypoxia induction assay; format: cell-based, human; conditions: 1 mM overnight, 1 h starvation
How it was run: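 Transfected HepG2 cells received 1 mM DMOG 24 h before the assay, kept throughout, with DMSO as blank. After 1 h glucose starvation, cells were imaged for 30 min after 10 mM glucose, following the 488/405 nm ratio. n ≥ 5, 50 cells per replicate.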

[5] = system: aldolase; conditions: cited from earlier work
[6] = system: FBPase-1; conditions: FBPase-1 for FBP, gluconeogenic conditions; cited from earlier work
[7] = FBP quantification with HYlight in primary mouse hepatocytes; format: cell-based
How it was run: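 Hepatocytes were transfected with HYlight plasmid 2 h after seeding; medium was replaced 12 h later. Cells were glucose-starved 1 h in glucose-free Seahorse XF DMEM (pH 7.4, 2 mM glutamine), then given 10 mM glucose. Confocal 488/405 ratios were normalized to post-2-DG values and read against an in vitro FBP curve (ΔR/R10) mimicking ionic strength and metabolic competition. n = 3, ≥50 cells each.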

[8] = system: HepG2 cells; test: FBP added to the media of non-permeabilized HepG2 cells expressing HYlight; format: cell-based, human; conditions: intact HepG2 cells, increasing FBP in the media, no saponin
[9] = system: PFK-1; conditions: PFK-1 toward FBP; ref BRENDA:EC2.7.1.11; Zheng and Kemp[47]; cited from earlier work
[10] = molecular target: T1, HYlight; test: Titration of purified recombinant HYlight, excitation ratio F500/F400; format: binding; conditions: for average fluorescence ratio: 1 μM FBP, Figure 6D; for maximum ratiometric value (fluorescence ratio): Figure 6A; for fluorescence ratio (maximum): Figure 7A; for maximum fluorescence ratio: purified HYlight, titration from low μM to mM range, Figure 5C
How it was run: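 Purified sensor (200 nM) was scanned at excitation 350–520 nm, emission 560 nm, 25°C, with ratio F500/F400. For ionic strength, protein in TBS (0 mM NaCl, 50 mM Tris-HCl pH 7.6) was titrated with FBP and NaCl 0–150 mM. The buffer series compared 25 mM MES/CHES/HEPES, PBS and Britton-Robinson pH 8, pH-adjusted with NaOH; n = 3.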

[11] = molecular target: T1, HYlight; test: Metal binding assay on purified HYlight; conditions: 150 mM NaCl or KCl, 0.1 mM EDTA
[12] = molecular target: T1, HYlight; test: Phosphate titration assay on purified HYlight; format: binding
How it was run: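 Purified sensor (200 nM) or null variant was tested in SEC buffer pH 8 with TBS or PBS. Separately, 200 mM Sorensen's phosphate pH 8 was titrated from the nM to mM range into sensor in 50 mM Tris pH 8, with or without 100 μM FBP, keeping conductivity constant. Excitation was scanned 350–520 nm, emission 560 nm, 25°C; read-out was the F500/F400 ratio change; n = 3.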

[13] = system: primary mouse hepatocytes; test: Glucose titration, HYlight confocal imaging in primary mouse hepatocytes; format: cell-based; conditions: 1 h glucose starvation, glucose 0–40 mM added every 10 min
How it was run: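 Hepatocytes were isolated by two-step collagenase perfusion via the vena cava and cultured in William's medium with 10% FBS and 10 mM HEPES. They were transfected 2 h after seeding, with medium changed at 12 h. After 1 h starvation in glucose-free XF DMEM pH 7.4, cells were imaged 10 min, given glucose in steps every 10 min to 40 mM, then 100 mM 2-DG. The 488/405 nm ratio was recorded; n = 3, ≥50 cells each.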

[14] = system: HLE cells; test: Glycolytic stress test, HYlight confocal imaging in HLE cells; format: cell-based, human; conditions: after the addition of 10 mM glucose
How it was run: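 Transfected HLE cells were glucose-starved for 1 h in XF DMEM pH 7.4 (2 mM glutamine, no glucose) and imaged 10 min. They then received 10 mM glucose for 30 min, 2.5 μM oligomycin for 30 min and 50 mM 2-DG for 30 min. The 488/405 nm ratio was followed over time and min-max normalized.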

[15] = system: HepG2, HLE, and Huh6 cells; test: Glucose titration, HYlight confocal imaging in hepatoma cell lines; format: cell-based, human
How it was run: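 Hepatoma lines expressing codon-optimized cytosolic sensor (Lipofectamine, medium changed at 24 h) were glucose-starved for 1 h in XF DMEM pH 7.4 without glucose. They were imaged 10 min, then given increasing glucose every 10 min up to 40 mM, then 50 mM 2-DG. The 488/405 nm confocal ratio was min-max normalized, and the Hill coefficient was taken from ratio versus glucose; n = 3, ≥50 cells each.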

[16] = system: HepG2 cells; test: Gluconeogenesis induction with FBP1 or PFK inhibition, HYlight imaging; format: cell-based, human
How it was run: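 HepG2 cells were kept in DMEM Glutamax with 25 mM lactate and 0.65 mM pyruvate. After transfection, 50 μM dexamethasone and 100 nM glucagon were added; normal medium served as comparison. The PFK inhibitor (20 μM) was given 24 h before the assay, and the FBP1 inhibitor (20 μM) acutely. After 1 h glucose starvation, cells were imaged with dexamethasone and glucagon (60 min each), FBP1 inhibitor (30 min), then 15 mM glucose (25 min). Read-out was 488/405 nm ratio; n ≥ 3, 50 cells each.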

[17] = molecular target: T1, HYlight; conditions: cited from earlier work
[18] = molecular target: T1, HYlight; test: Dihydroxyacetone phosphate competition assay on purified HYlight; format: binding; conditions: purified HYlight in the presence of 100 μM FBP, Figure 5D
How it was run: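 Protein was IPTG-induced (0.5 mM, overnight, 30°C), purified by Ni2+ affinity and size exclusion, and used at 200 nM. DHAP was titrated with or without 100 μM FBP, and with or without cytosolic ionic strength (140 mM K+, 12 mM Na+) plus a metabolic mix. Excitation was scanned 350–520 nm with emission at 560 nm, 25°C. Ratio R = F500/F400, ΔR/R0 = (Rt−Rt=0)/Rt=0; n = 3.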

T1 sequence (O32253 96-340, other chains not shown): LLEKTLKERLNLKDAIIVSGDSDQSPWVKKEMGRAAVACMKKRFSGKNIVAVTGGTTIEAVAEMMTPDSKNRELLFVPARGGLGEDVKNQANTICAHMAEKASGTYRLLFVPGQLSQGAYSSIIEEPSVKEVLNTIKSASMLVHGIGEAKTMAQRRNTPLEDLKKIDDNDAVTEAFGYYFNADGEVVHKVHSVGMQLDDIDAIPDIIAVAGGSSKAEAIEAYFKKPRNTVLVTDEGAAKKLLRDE

With O=CC[C@@H](O)[C@H](O)[C@H](O)CO [2-DG, 2-deoxy-D-glucose] the “direct effect on ratiometric response of purified HYlight” value [1] was “do not directly interact with HYlight” and the “change of oxygen consumption rate (OCR)” value [2] was “increase in the OCR”.
With COC(=O)CNC(=O)C(=O)OC [DMOG, dimethyloxalylglycine] the “basal fluorescence (HYlight ratio)” value [3] was “significant increase in basal fluorescence”, the “response to glucose (HYlight ratio)” value [3] was “diminished or absent response to glucose” and the “basal fluorescence (HYlight ratio)” value [4] was “significant increase in basal fluorescence”. The “response to glucose (HYlight ratio)” value [4] was “diminished or absent response to glucose”.
In the case of O=C(COP(=O)(O)O)[C@@H](O)[C@H](O)[C@H](O)COP(=O)(O)O [FBP, fructose 1,6-bisphosphate], the specificity constant ([5]; aldolase for FBP) is given as 4.7 mM⁻^1s⁻^1, the specificity constant [6] is given as 23 mM⁻^1s⁻^1 and the “FBP concentration in primary mouse hepatocytes (HYlight)” value ([7]; after 10 mM glucose) is given as 21 µM. For the same compound, the “FBP concentration in primary mouse hepatocytes (HYlight)” value ([7]; before glucose addition) was 15 µM, the “entry of FBP from the media into cells (HYlight ratio unchanged)” value [8] was “could not cross the membrane” and the turnover rate [9] was 111 s⁻¹. For the same compound, the average fluorescence ratio ([10]; TBS with 0 mM NaCl) was 1.87, the average fluorescence ratio ([10]; TBS with 150 mM NaCl) was 0.94 and the “maximum ratiometric value (fluorescence ratio)” value (“maximum ratiometric value” below) ([10]; Britton-Robinson phosphate buffer) was 1. For the same compound, the “fluorescence ratio (maximum)” value ([10]; CIS (140 mM KCl and 12 mM NaCl)) was 3.5, the “fluorescence ratio (maximum)” value ([10]; CIS + metabolic mix solution) was 3.5 and the “maximum ratiometric value” value ([10]; MES-CHES-HEPES buffer) was ~3. For the same compound, the “maximum ratiometric value” value ([10]; PBS) was 2, the maximum fluorescence ratio [10] was 2 and the “fluorescence ratio (maximum)” value ([10]; working buffer, 125 mM NaCl) was 2.
For O=C(O)CN(CCN(CC(=O)O)CC(=O)O)CC(=O)O [EDTA, ethylenediaminetetraacetic acid], the “effect on response and apparent KD value of HYlight for FBP” value (shortened to “effect on response and apparent KD value”) [11] was “did not alter the response or the apparent KD value”.
In the case of [K+] [K^+], the “effect on response and apparent KD value” value [11] is reported as “did not alter the response or the apparent KD value”.
With phosphate the “effect of phosphate titration on 500/400 fluorescence ratio” value ([12]; in the absence of FBP) was “increase in the 500/400 fluorescence ratio” and the “effect of phosphate titration on fluorescence response” value ([12]; in the presence of 100 μM FBP) was “decrease in fluorescence response”.
For OC[C@H]1OC(O)[C@H](O)[C@@H](O)[C@@H]1O (stereo partly shown) [glucose], the “glucose concentration after which HYlight changes were detected” value [13] was 20 mM, the “change of oxygen consumption rate (OCR)” value [2] was “decrease in oxygen consumption” and the “time to maximum HYlight response” value [14] was 30 min. For the same compound, the “glucose concentration needed for HYlight changes” value ([15]; 1 h glucose starvation, glucose 0–40 mM added every 10 min) was 5 mM and the “hill coefficient of HYlight ratio against glucose concentration” value ([15]; HLE, HepG2, Huh6 cell lines and primary mouse hepatocytes, Figure 1C) was “approximately 1”.
For O=C(/C=C/c1cccnc1)c1ccncc1 [3PO, (2E)-3-(3-Pyridinyl)-1-(4-pyridinyl)-2-propen-1-one], the “decrease in FBP levels after glucose addition” value ([16]; 20 μM, 24 h treatment, gluconeogenic media) was “not observed” and the “FBP levels (HYlight ratio) after glucose addition” value ([16]; 20 μM, 24 h treatment, normal media) was “significant decrease in the FBP levels”.
In the case of O=S(=O)(Nc1nc2cc(Cl)ccc2o1)c1cc(Cl)ccc1Cl [5-chloro-2-(N-(2,5-dichlorobenzenesulfonamide))-benzoxazole], the “FBP level (HYlight ratio) after glucose addition” value ([16]; 20 μM inhibitor, gluconeogenic medium, 15 mM glucose) is reported as “increase of FBP to levels comparable to those seen with standard media”.
For [Na+] [Na^+], the “effect on response and apparent KD value” value [11] was “did not alter the response or the apparent KD value”.
For O=P(O)(O)OC[C@H]1O[C@@](CO)(OP(=O)(O)O)[C@@H](O)[C@@H]1O [fructose 2,6-bisphosphate], the “binding to HYlight” value [17] is listed as “can also bind”.
For O=CC(O)COP(=O)(O)O (stereo not shown) [glyceraldehyde 3-phosphate], the turnover rate ([5]; aldolase toward glyceraldehyde 3-phosphate, ref BRENDA:EC4.1.2.13, Plater et al.[48]) is given as 8.2 s⁻¹.
In the case of CC[C@H]1/C=C/C=C/C[C@@H](C)[C@H](O)[C@@](C)(O)C(=O)[C@@H](C)[C@H](O)[C@@H](C)C(=O)[C@@H](C)[C@H](O)[C@@H](C)/C=C/C(=O)O[C@@H]2[C@H](C)[C@H](CC1)O[C@]1(CC[C@H](C)[C@H](C[C@@H](C)O)O1)[C@H]2C [oligomycin, Oligomycin A], the “direct effect on ratiometric response of purified HYlight” value [1] is reported as “do not directly interact with HYlight” and the “change of oxygen consumption rate (OCR)” value [2] is reported as “decrease in oxygen consumption”.
For O=C(CO)COP(=O)(O)O [DHAP, dihydroxyacetone phosphate], the “DHAP concentration at which significant competition was observed” value [18] was “above 2.5 mM” and the maximum fluorescence ratio [10] was 0.75.
